Measurements from ChEMBL document CHEMBL4619811, “Systematic Investigation of the Permeability of Androgen Receptor PROTACs” (ACS Med Chem Lett, 2020).
The source made the active and inactive calls. The calls are words filed in the database; no cut-off is given here.

Experiments:
[1] = Chromatographic hydrophobicity index, log D of the compound at pH 7.4 by HPLC analysis; type: physicochemical; settings: buffer
Albumin = Albumin (Homo sapiens, UniProt P02768); assay: Binding affinity to HSA assessed as free fraction by HPLC analysis; type: ADME; settings: isolated protein
Sequence of Albumin (P02768 whole entry): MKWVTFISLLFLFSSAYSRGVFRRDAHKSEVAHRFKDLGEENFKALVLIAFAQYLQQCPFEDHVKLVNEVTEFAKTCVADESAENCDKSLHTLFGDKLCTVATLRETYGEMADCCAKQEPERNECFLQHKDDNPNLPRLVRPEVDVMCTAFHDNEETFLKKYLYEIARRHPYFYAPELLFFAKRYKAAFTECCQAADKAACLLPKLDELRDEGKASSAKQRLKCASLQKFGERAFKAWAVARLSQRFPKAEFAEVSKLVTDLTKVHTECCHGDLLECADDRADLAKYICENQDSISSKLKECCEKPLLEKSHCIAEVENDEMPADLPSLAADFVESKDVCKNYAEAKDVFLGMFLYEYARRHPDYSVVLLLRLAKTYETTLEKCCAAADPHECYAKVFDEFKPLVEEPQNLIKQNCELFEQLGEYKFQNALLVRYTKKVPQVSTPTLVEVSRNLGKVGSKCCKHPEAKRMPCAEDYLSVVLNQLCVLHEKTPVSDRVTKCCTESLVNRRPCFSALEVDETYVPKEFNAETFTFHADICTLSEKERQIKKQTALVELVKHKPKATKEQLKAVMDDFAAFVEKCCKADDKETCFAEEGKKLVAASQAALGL

[2] = Apparent permeability in pH 7.4 ammonium acetate buffer incubated for 5 hrs by PAMPA; type: ADME
In short: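 Passive permeability by PAMPA, reported as Papp in 10–6 cm s–1. Values under the limit of quantification were flagged as BLQ. Compound recovery in the assay was also determined.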

[3] = biological target: T1, von Hippel-Lindau disease tumor suppressor/Androgen receptor (Homo sapiens, UniProt P10275+P40337); assay: Protac activity at VHL/androgen receptor in human LNCaP cells assessed as induction of androgen receptor protein degradation at 1 uM incubated for 6 hrs by Western blot analysis relative to control; type: cell-based
Target sequence in this assay (P10275 whole entry, looked up): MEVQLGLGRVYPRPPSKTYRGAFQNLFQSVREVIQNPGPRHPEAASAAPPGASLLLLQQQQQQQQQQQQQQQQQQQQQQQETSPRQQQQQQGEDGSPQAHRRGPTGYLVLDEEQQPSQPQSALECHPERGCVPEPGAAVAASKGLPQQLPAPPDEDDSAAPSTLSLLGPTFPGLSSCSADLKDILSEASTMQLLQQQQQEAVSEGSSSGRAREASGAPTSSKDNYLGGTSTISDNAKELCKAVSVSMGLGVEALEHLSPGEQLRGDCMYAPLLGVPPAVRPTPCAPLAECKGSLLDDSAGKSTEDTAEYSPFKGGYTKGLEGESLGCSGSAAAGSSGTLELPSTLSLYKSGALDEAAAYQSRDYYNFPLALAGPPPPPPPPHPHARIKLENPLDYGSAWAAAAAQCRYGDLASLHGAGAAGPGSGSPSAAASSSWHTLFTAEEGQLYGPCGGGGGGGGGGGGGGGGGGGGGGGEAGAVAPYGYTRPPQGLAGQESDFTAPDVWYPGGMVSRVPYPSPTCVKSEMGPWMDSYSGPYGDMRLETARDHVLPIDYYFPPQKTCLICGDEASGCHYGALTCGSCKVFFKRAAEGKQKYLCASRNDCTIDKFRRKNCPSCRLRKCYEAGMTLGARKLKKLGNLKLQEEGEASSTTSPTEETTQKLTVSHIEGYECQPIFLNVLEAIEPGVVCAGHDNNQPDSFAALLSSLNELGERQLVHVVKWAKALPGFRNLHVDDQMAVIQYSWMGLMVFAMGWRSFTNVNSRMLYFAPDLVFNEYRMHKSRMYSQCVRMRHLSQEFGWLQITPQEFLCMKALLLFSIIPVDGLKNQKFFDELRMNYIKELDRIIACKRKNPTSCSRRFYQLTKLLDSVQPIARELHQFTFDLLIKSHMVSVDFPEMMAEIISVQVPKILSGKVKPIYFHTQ
Target sequence in this assay (P40337 whole entry, looked up): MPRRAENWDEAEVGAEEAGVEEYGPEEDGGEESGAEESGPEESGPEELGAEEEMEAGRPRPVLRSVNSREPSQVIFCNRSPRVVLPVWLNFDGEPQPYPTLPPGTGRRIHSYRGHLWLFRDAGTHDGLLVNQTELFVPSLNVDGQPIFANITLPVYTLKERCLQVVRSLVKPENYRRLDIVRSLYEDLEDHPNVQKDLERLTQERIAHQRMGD

[4] = Apparent permeability from apical to basolateral side in human Caco2 cells at 10 uM incubated for 120 mins; type: ADME, cell-based; settings: Caco-2
In short: (§1)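 Polarized Caco-2 cell monolayer, permeability measured in both directions (apical to basolateral and basolateral to apical), reported as Papp in 10–6 cm s–1. Efflux ratio taken as the ratio of the directional permeabilities. Compound recovery also determined.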

[5] = Apparent permeability from basolateral to apical side in human Caco2 cells at 10 uM incubated for 120 mins; type: ADME, cell-based; settings: Caco-2; in short: as §1
[6] = Efflux ratio of apparent permeability across basolateral to apical membrane over apical to basolateral membrane in human Caco2 cells at 10 uM incubated for 120 mins; type: ADME, cell-based; settings: Caco-2; in short: as §1
[7] = biological target: T1, von Hippel-Lindau disease tumor suppressor/Androgen receptor; assay: Protac activity at VHL/androgen receptor in human LNCaP cells assessed as induction of androgen receptor protein degradation incubated for 6 hrs by Western blot analysis; type: cell-based
In short: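 Androgen-dependent LNCaP prostate adenocarcinoma cells treated across a concentration range, then AR protein levels normalized and plotted against concentration. DCMAX is the percentage of AR cleared; DC50 is the concentration giving half of DCMAX. At least 5 independent experiments, each in triplicate. Significance by ANOVA with Dunnett's test.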

[8] = biological target: T1, von Hippel-Lindau disease tumor suppressor/Androgen receptor; assay: Protac activity at VHL/androgen receptor in human LNCaP cells assessed as induction of androgen receptor protein degradation incubated for 6 hrs by Western blot analysis relative to control; type: cell-based
In short: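 LNCaP cells (androgen-dependent human prostate adenocarcinoma) were exposed to a concentration series of PROTAC. AR protein levels were normalized and plotted against PROTAC concentration. DCMAX is the percentage of AR cleared, and DC50 is the concentration clearing half of DCMAX. Data come from at least 5 independent experiments run in triplicate, with ANOVA (Dunnett's) for significance.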
Target sequence in this assay (P10275 whole entry, looked up): as the sequence (P10275 whole entry, looked up) above
Target sequence in this assay (P40337 whole entry, looked up): as the sequence (P40337 whole entry, looked up) above

| SMILES | CHI [1] | Activity (Albumin) [%] | Papp at 5 h [2] [×10⁻⁶ cm/s] | Papp A→B at 2 h, 10 µM [4] [×10⁻⁶ cm/s] | Papp B→A at 2 h, 10 µM [5] [×10⁻⁶ cm/s] | efflux ratio at 2 h, 10 µM [6] | further results |
| --- | --- | --- | --- | --- | --- | --- | --- |
| Cc1ncsc1-c1ccc(CNC(=O)[C@@H]2C[C@@H](O)CN2C(=O)[C@@H](NC(=O)COCCCOc2ccc(-c3ccc(N4C(=S)N(c5ccc(C#N)c(C(F)(F)F)c5)C(=O)C4(C)C)cc3)cc2)C(C)(C)C)cc1 | 6.2 | 7 | < 1 | – | – | – | – |
| CC(O)(COc1ccc(OCCOCCOCCOCCOc2cccc3c2CN([C@H]2CCC(=O)NC2=O)C3=O)cc1)C(=O)Nc1ccc(C#N)c(C(F)(F)F)c1 (stereo partly drawn) | – | – | 0.4 | – | – | – | – |
| CC(O)(COc1ccc(O)cc1)C(=O)Nc1ccc(C#N)c(C(F)(F)F)c1 (stereo not drawn) | 4 | > 5 | 1.4 | – | – | – | Activity [3]: 23% |
| CC1(C)C(=O)N(c2ccc(C#N)c(C(F)(F)F)c2)C(=S)N1c1ccc(O)cc1 | 5 | > 5 | 4.6 | – | – | – | – |
| Cc1ncsc1-c1ccc(CNC(=O)[C@@H]2C[C@@H](O)CN2C(=O)[C@@H](NC(=O)COCCCOCC(F)(F)C(F)(F)COc2ccc(N3C(=S)N(c4ccc(C#N)c(C(F)(F)F)c4)C(=O)C3(C)C)cc2)C(C)(C)C)cc1 | 6.1 | 7 | < 1 | 0.33 | 0.33 | > 3 | – |
| Cc1ncsc1-c1ccc(CNC(=O)[C@@H]2C[C@@H](O)CN2C(=O)[C@@H](NC(=O)COCCCOCCCCCOc2ccc(N3C(=S)N(c4ccc(C#N)c(C(F)(F)F)c4)C(=O)C3(C)C)cc2)C(C)(C)C)cc1 | 6.3 | 9 | < 1 | 0.35 | 0.24 | 0.7 | – |
| CC1(C)C(=O)N(c2ccc(C#N)c(C(F)(F)F)c2)C(=S)N1c1ccc(OCCOCCOCCOCCOc2cccc3c2CN([C@H]2CCC(=O)NC2=O)C3=O)cc1 | – | – | – | – | – | – | DC50 [7]: 10 nM; %max [8]: 33% |
| OC12CC3CC(CC(C3)C1)C2 | 7.9 | > 5 | – | – | – | – | Activity [3]: 18% |
| CN1C(=O)N(c2ccc(C#N)c(C(F)(F)F)c2)C(=O)C1(C)c1ccc(O)cc1 (stereo not drawn) | 4.4 | > 5 | 8.3 | – | – | – | – |
| Cc1ncsc1-c1ccc(CNC(=O)[C@@H]2C[C@@H](O)CN2C(=O)[C@@H](NC(=O)CCOCCOCCOc2ccc(C(=O)N[C@H]3C(C)(C)[C@H](Oc4ccc(C#N)c(C(F)(F)F)c4)C3(C)C)cc2)C(C)(C)C)cc1 | 5.8 | 8 | < 1 | – | – | – | – |
| CC1(C)C(=O)N(c2ccc(C#N)c(C(F)(F)F)c2)C(=S)N1c1ccc(OCCOCCOCCOCCOc2cccc3c2C(=O)N(C2CCC(=O)NC2=O)C3=O)cc1 (stereo not drawn) | – | – | < 1 | 1.7 | 14.1 | 8.4 | Activity [7]: inactive |
| O=C1CC[C@H](N2Cc3c(O)cccc3C2=O)C(=O)N1 | 0.2 | > 5 | – | – | – | – | – |
| Cc1ncsc1-c1ccc(CNC(=O)[C@@H]2C[C@@H](O)CN2C(=O)[C@@H](NC(=O)COCC(F)(F)COc2ccc(-c3ccc(N4C(=S)N(c5ccc(C#N)c(C(F)(F)F)c5)C(=O)C4(C)C)cc3)cc2)C(C)(C)C)cc1 | 6.1 | 6 | < 1 | – | – | – | – |
| Cc1ncsc1-c1ccc(CNC(=O)[C@@H]2C[C@@H](O)CN2C(=O)[C@@H](NC(=O)COCCCOCCCCOc2ccc(N3C(=S)N(c4ccc(C#N)c(C(F)(F)F)c4)C(=O)C3(C)C)cc2)C(C)(C)C)cc1 | 6 | 10 | < 1 | < 27 | 1.4 | > 0.5 | – |
| Cc1ncsc1-c1ccc(CNC(=O)[C@@H]2C[C@@H](O)CN2C(=O)[C@@H](NC(=O)COCC(F)(F)C(F)(F)C(F)(F)COCCCOc2ccc(N3C(=S)N(c4ccc(C#N)c(C(F)(F)F)c4)C(=O)C3(C)C)cc2)C(C)(C)C)cc1 | 6.3 | 7 | < 1 | 0.26 | < 0.79 | < 3 | – |
| Cc1ncsc1-c1ccc(CNC(=O)[C@@H]2C[C@@H](O)CN2C(=O)[C@@H](NC(=O)COCCCCCOc2ccc(C(=O)N[C@H]3C(C)(C)[C@H](Oc4ccc(C#N)c(C(F)(F)F)c4)C3(C)C)cc2)C(C)(C)C)cc1 | 6.7 | 7 | < 1 | – | – | – | – |
| N#Cc1ccc(N2CCC[C@@H]2C(O)CO)cc1C(F)(F)F (stereo partly drawn) | – | > 5 | 13.3 | – | – | – | – |
| O=C1CCC(N2C(=O)c3cccc(O)c3C2=O)C(=O)N1 (stereo not drawn) | 0.4 | > 5 | 2 | – | – | – | Activity [3]: 23% |
| CN1C(=O)N(c2ccc(C#N)c(C(F)(F)F)c2)C(=O)C1(C)c1ccc(OCCOCCOCCOCCOc2cccc3c2CN([C@H]2CCC(=O)NC2=O)C3=O)cc1 (stereo partly drawn) | – | – | 0.3 | – | – | – | – |
| Cc1ncsc1-c1ccc(CNC(=O)[C@@H]2C[C@@H](O)CN2C(=O)[C@@H](NC(=O)CCOCCOCCOCCOc2ccc(N3C(=S)N(c4ccc(C#N)c(C(F)(F)F)c4)C(=O)C3(C)C)cc2)C(C)(C)C)cc1 | 5.1 | 11 | < 1 | < 0.69 | 2.6 | > 12 | – |
| CC(O)(COc1ccc(OCCOCCOCCOCCOc2cccc3c2C(=O)N(C2CCC(=O)NC2=O)C3=O)cc1)C(=O)Nc1ccc(C#N)c(C(F)(F)F)c1 (stereo not drawn) | – | – | 0.3 | – | – | – | – |
| CC1(C)C(=O)N(c2ccc(C#N)c(C(F)(F)F)c2)C(=S)N1c1ccc(OCCOCCOCCOCCOC23CC4CC(CC(C4)C2)C3)cc1 | – | – | < 1 | 0.15 | 0.22 | 1.5 | – |
| N#Cc1ccc(N2CCC[C@@H]2C(O)COCCOCCOCCOCCOC23CC4CC(CC(C4)C2)C3)cc1C(F)(F)F (stereo partly drawn) | – | – | 2.3 | – | – | – | – |
